# Assay results from different studies.
# Target: cAMP-dependent protein kinase catalytic subunit PRKX (PRKX, Homo sapiens, UniProt P51817)
# Residues used in one study (P51817 1-358): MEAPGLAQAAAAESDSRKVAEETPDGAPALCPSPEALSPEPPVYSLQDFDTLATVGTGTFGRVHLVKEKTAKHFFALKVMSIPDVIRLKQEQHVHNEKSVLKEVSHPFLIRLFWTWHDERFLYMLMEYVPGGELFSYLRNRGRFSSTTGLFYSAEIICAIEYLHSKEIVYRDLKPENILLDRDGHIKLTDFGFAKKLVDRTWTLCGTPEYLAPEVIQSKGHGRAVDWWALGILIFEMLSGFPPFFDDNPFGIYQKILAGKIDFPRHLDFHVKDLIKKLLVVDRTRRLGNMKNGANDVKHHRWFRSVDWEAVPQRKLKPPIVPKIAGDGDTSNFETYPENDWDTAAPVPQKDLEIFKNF
Structure (SMILES),observed,mode,method,tested at,endpoint,value
COc1ncccc1-c1cnn2ccc(N3CCN(C(=O)OC(C)C)CC3)nc12,binding,,competition with immobilised ligand,1 µM,remaining binding,100%
Cn1cc(-c2cc(F)cc(N3CCn4c(cc5c4CCCC5)C3=O)c2CO)cc(Nc2ccc(N3CCN(C4COC4)CC3)cn2)c1=O,enzyme activity,inhibitor,,0.1 µM,inhibition,17%
Nc1ncc(-c2nc(N3CCOCC3)nc(N3CCOCC3)n2)c(C(F)F)n1,binding,,competition with immobilised ligand,10 µM,remaining binding,90%
CC(C)(C)c1cc(C=C(C#N)C#N)cc(Br)c1O,enzyme activity,inhibitor,,0.5 µM,remaining activity,102%
COc1cc(Nc2ncc(F)c(Nc3ccc4c(n3)NC(=O)C(C)(C)O4)n2)cc(OC)c1OC,binding,,,10 µM,inhibition,0%
O=c1[nH]c2ccccc2n1C1CCN(Cc2ccc(-c3[nH]c4cc5ncnc5cc4nc3-c3ccccc3)cc2)CC1,cell-free assay,,,0.5 µM,remaining signal,101%
Cn1cc(-c2cccc(N3CCc4c(sc5c4CC(C)(C)C5)C3=O)c2CO)cc(Nc2ccncn2)c1=O,enzyme activity,inhibitor,,1 µM,inhibition,1%
Cn1cncc1[C@@](O)(COc1ccc(C#N)cc1-c1ccc(OC(F)(F)F)cc1)c1ccc(C#N)cc1,cell-free assay,,competition with immobilised ligand,1 µM,remaining binding,94%
Cc1nn(C)cc1-c1nc2c(N3CCN(Cc4ccc(Cl)cc4)CC3)c(Cl)cnc2[nH]1,binding,,competition with immobilised ligand,1 µM,remaining binding,18%
